# The full list was thinned out, with hits kept by preference.
# Ec RNAP inh – E. coli RNAP inhibitors, biochemical; DNA-directed RNA polymerase subunit beta (Escherichia coli (strain K12)), P0A8V2; E. coli RNA polymerase, fluorescence transcription assay; inhibition, %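 (tested at 10 µM)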; 62,000 tested, 0.2% active; in the data active = inhibition above about 20%;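 also: 0% = enzyme without compound and 100% = no enzyme blank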
# AP complement – alternative complement pathway inhibitors, primary screen, biochemical, ELISA, human serum, orthogonally pooled compounds | LPS-coated ELISA, C3 deposition; tested in compound mixtures | inhibition, % at 5 µM | 62,000 tested, 0.08% active;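 active = inhibition above 30% in each of the two pooled mixtures holding the compound, so the lower value exceeds 30%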;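 also: 0% = serum in Mg-EGTA without compound and 100% = EDTA serum blank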
#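 Test system – human serum alternative complement pathway, C3 deposition on LPS-coated wells · Buffer or medium – diluted human serum in Mg2+-EGTA GVB++ · Compound dosing – 5 µM each compound, pools of ten, 50 µM per pool · Schedule – 1 h serum-compound exposure at 37 °C · Measured by – Anti-C3 ELISA, OD 450 nm · Read-out basis – percent inhibition of C3 deposition onto LPS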
# hDAT+cocaine – changed hDAT dopamine uptake under cocaine IC80, either direction, primary screen, cocaine antagonist project, cell-based, LLC-PK1 hDAT, [14C]-dopamine uptake, MLSMR. B-score at 10 µM. 110,000 tested, 1.3% active. Sodium-dependent dopamine transporter (Homo sapiens), Q01959. LLC-PK1 hDAT cells, [14C]-dopamine uptake with cocaine IC80; actives deviate in either direction. AID 449768, 2010;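 active = Z score or B-score, a plate-position-corrected score, falls beyond the plate's 99.7% confidence bounds, in either direction; inactive = both scores lie inside the 99.7% bounds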;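 also: scored against the spread of the other compound wells on the same plate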
# D1 mod – D1 CRE-luciferase signal change, two-sided – cell-based, HEK293 D1, dopamine EC30, D1 allosteric modulator project, primary screen. B-score at 10 µM. 58,000 tested, 5.9% active. dopamine EC30 potentiation; actives deviate in either direction;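 active = luminescence count or its row- and column-corrected plate score outside the 99.7% band of the plate's sample wells, on either side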
# HEK293 NFkB inh – inhibitors of PMA/ionomycin-induced NF-kB reporter, primary screen, antigen receptor NF-kB inhibitor project, cell-based, HEK-293 luciferase reporter, luminescence; AID 465, 2006; HEK-293 NF-kB luciferase reporter; inhibition, % at 3 µM; 62,000 tested, 0.21% active;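 active = inhibition above the mean of all tested compounds plus 3 SD, cut at about 40% in these data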;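 also: 0% = stimulated DMSO wells and 100% = 10 µM reference inhibitor 5653914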
#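 Reagent: PMA plus ionomycin mix as NF-kB-activating stimulus. Assay system: NF-kB luciferase reporter HEK-293 cells. Technique: luminescence from luciferase substrate reagent. Incubation: 1 h compound pre-incubation, 16 h PMA/ionomycin at 37 °C. Benchmarks: DMSO only as uninhibited control, 10 µM reference inhibitor as full inhibition. Repeats: tested once.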
# D1 mod confirm – D1 receptor positive allosteric modulators, retest, confirmation, cell-based, HEK293 D1, CRE-luciferase, duplicate; 2,200 tested, 88% active; luminescence at 10 µM; shares compounds with D1 mod; dopamine EC30 potentiation; hits give high values;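 active = luminescence in either of two replicates above the same-plate mean plus 3 SD of the low-dose dopamine control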
# D1 no dopamine – D1 receptor agonism without dopamine, confirmation, mechanism study for D1 allosteric modulator project, cell-based, HEK293 D1, CRE-luciferase, secondary assay 1; shares compounds with D1 mod; 1,900 tested, 0.8% active; luminescence, no dopamine; hits give high values; AID 646, 2007; luminescence at 10 µM; in the data active = luminescence above about 3900
# Isoprot counter – counter-screen for D1 modulators: isoproterenol response in HEK293 cells; shares compounds with D1 mod; HEK293 D1 CRE-luciferase, isoproterenol EC30 counter-screen; calls only at 10 µM; 2,200 tested, 63% active;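 active = luminescence in either replicate above plate mean of wells with a partly effective reference agonist dose plus 3 SD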;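 also: isoproterenol raises cAMP through native beta-adrenoceptor Gs so signal bypasses D1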
# Numbers without * were called inactive; i = inactive; nt = not tested or not shown; + = active, no number.
SMILES,Ec RNAP inh,AP complement,hDAT+cocaine,D1 mod,HEK293 NFkB inh,D1 mod confirm,D1 no dopamine,Isoprot counter
COc1ccc(-c2cnnn2-c2ccc(N)cc2)cc1OC,nt,nt,-0.0036,11*,7,19800*,1764,+
NC(=O)c1cc(-c2ccccc2)nc(N2CCOCC2)n1,7,4,-0.094,9.8*,14,14624*,1472,+
Cn1c(=O)[nH]c(=O)c2c1nc(Br)n2CCCSc1nc2ccccc2o1,9,-3,-0.74,6.7*,12,10016*,1580,+
Clc1ccc(Cc2nc(-c3cccnc3)no2)cc1,nt,nt,-0.55,nt,nt,nt,nt,nt
CCOC(=O)N1CCC(NC(=O)Cn2nc(Cc3ccncc3)c3ccccc3c2=O)CC1,9,18,1.5,4.3*,3,6112,1664,i
CSc1nnc(-c2ccco2)c(-c2ccco2)n1,11,6,-2.3,4.2*,10,10584*,nt,+
CCOC(=O)c1cc2sccc2n1CC(=O)N1CCCc2ccccc21,4,2,0.65,3.2,12,nt,nt,nt
COC(=O)c1cccc(CSc2nnc(-c3ccco3)n2-c2ccccc2)c1,9,-4,0.36,4.2*,6,17968*,1916,+
COC(=O)C(C#N)c1nc2ccccc2nc1N1CCCC1 (stereo unspecified),5,-2,-0.38,5.5*,-3,9832*,nt,+
CC(Oc1ccc(Cl)cc1Cl)C(=O)NCc1ccncc1 (stereo unspecified),10,-4,-0.37,6.7*,14,14184*,1620,+
CC1(C)CC(=O)c2cc(OCC(=O)NCCCN3CCN(c4ccccc4F)CC3)ccc2O1,-2,9,-0.46,5.6*,17,6164*,nt,+
O=C(CCCCn1c(=O)c2ccccc2n(CC(=O)NC2CCCC2)c1=O)NC1CCCC1,5,12,0.97,4.4*,2,4732,1368,i
Cc1ccc(-n2nc3c(c2NC(=O)c2ccc(Br)o2)CSC3)c(C)c1,1,14,-0.49,4.8*,23,5856,1520,i
Nc1ccc(SC(F)(F)F)cc1C(=O)c1ccccc1,0,12,nt,14*,5,13336*,1612,+
CC(OC(=O)C1CCN(S(=O)(=O)c2ccc(Cl)cc2)CC1)C(=O)N1CCc2ccccc21 (stereo unspecified),nt,nt,-0.33,nt,nt,nt,nt,nt
Cc1cc(-c2ccccc2)nc2cc(C(=O)NCCCn3ccnc3)nn12,4,7,0.33,0.48,15,nt,nt,nt
COc1cc2c(cc1OC)-c1cc(NC3CCCC3)nc(=O)n1CC2,9,13,0.65,8.5*,12,14200*,1764,+
Cn1c(SCC(=O)O)nc2ccccc2c1=O,4,-5,1.2,-0.024,4,nt,nt,nt
O=C(CSc1nc(C2CC2)nc2ccccc12)N1c2ccccc2Sc2ccc(C(F)(F)F)cc21,nt,nt,0.26,nt,nt,nt,nt,nt
COc1ccc(Nc2nc(N)nc(CN3CCc4ccccc4C3)n2)cc1,9,14,1.2,2.3,12,nt,nt,nt
OCOCCCn1c(C2CCCN2c2nc(-c3ccc(F)cc3)cs2)nc2cc(Cl)c(N3CCCCC3)cc21 (stereo unspecified),nt,nt,0.83,nt,nt,nt,nt,nt
